Assay results pooled from the literature.
Lines come from different studies, so protocols differ.
FOLH1: Glutamate carboxypeptidase 2 (FOLH1, Homo sapiens, UniProt Q04609)
PIK3CB: Phosphatidylinositol 4,5-bisphosphate 3-kinase catalytic subunit beta isoform (PIK3CB, Homo sapiens, UniProt P42338)
PIK3CA: Phosphatidylinositol 4,5-bisphosphate 3-kinase catalytic subunit alpha isoform (PIK3CA, Homo sapiens, UniProt P42336)

CC1(C)CN(CCCCC(=O)N[C@H](Cc2ccccc2)C(=O)N[C@H](Cc2ccccc2)C(=O)N[C@@H](CCCCNC(=O)CCCCCCC(=O)NCCCC[C@H](NC(=O)N[C@@H](CCC(=O)O)C(=O)O)C(=O)O)C(=O)O)CC[N]2CC(C)(C)[S][Tc]2(=[O])[S]1 (stereo partly shown) — Kd (FOLH1; binding, radioligand): 15.5 nM
CC[C@H](C)[C@H](NC(=O)[C@H](Cc1nc2ccccc2s1)NC(=O)CCC(=O)O)C(=O)N[C@H]1CCc2cccc3c2N(C1=O)[C@H](C(=O)NCc1cn[nH]n1)C3 — Ki (Granzyme B (GZMB, Homo sapiens, UniProt P10144); enzyme activity, inhibitor, fluorescence): 37.8 nM
COc1cc(N=C2C(=O)N(Cc3ccccc3)c3ccccc32)cc(OC)c1 — IC50 (PIK3CB; enzyme activity, inhibitor, ADP detection): 38 nM
CC1(C)CN(CCCCC(=O)N[C@@H](CCCCNC(=O)CCCCCCC(=O)NCCCC[C@H](NC(=O)N[C@@H](CCC(=O)O)C(=O)O)C(=O)O)C(=O)O)CC[N]2CC(C)(C)[S][Tc]2(=[O])[S]1 (stereo partly shown) — Kd (FOLH1; binding, radioligand): 14.4 nM
CCCCC(=O)Nc1ccc(-c2ccc3ncn(CCC)c(=O)c3c2)cn1 — Kd (Phosphatidylinositol 5-phosphate 4-kinase type-2 beta (PIP4K2B, Homo sapiens, UniProt P78356); binding, competition with immobilised ligand): > 20000 nM
O=C1C(=Nc2ccc(Cl)cc2Br)c2ccccc2N1Cc1ccc(Br)cc1 — IC50 (PIK3CA; enzyme activity, inhibitor, ADP detection): 43.4 nM
CN(C)C(=O)c1cc2cnc(Nc3cccc4c(=O)cc(N5CCOCC5)oc34)nc2n1C1CCCC1 — IC50 (PIK3CA; enzyme activity, inhibitor, radiometric): > 10000 nM
O=C1Nc2ccccc2/C1=N/c1ccccc1Br — IC50 (PIK3CB; enzyme activity, inhibitor, ADP detection): 524 nM
OC[C@H]1O[C@H](O[C@]2(CCl)O[C@H](CCl)[C@@H](O)[C@@H]2O)[C@H](O)[C@@H](O)[C@H]1Cl — EC50 (T1R2/T1R3 (Homo sapiens, UniProt Q7RTX0+Q8TE23); calcium signal, agonist): 232000 nM
CN(C)C(=O)c1cc2cnc(Nc3ccc4c(=O)cc(N5CCOCC5)oc4c3)nc2n1C1CCCC1 — IC50 (PIK3CA; enzyme activity, inhibitor, radiometric): 32.5 nM
O.O=C([O-])CN(CCN(CC(=O)[O-])Cc1cc(CCC(=O)O)ccc1O)Cc1cc(CCC(=O)NCCCCCC(=O)NCCCC[C@H](NC(=O)N[C@@H](CCC(=O)O)C(=O)O)C(=O)O)ccc1[O-].[Ga+3] — Kd (FOLH1; binding, radioligand): 11.6 nM
CN1CCN(c2cc(=O)c3ccc(Nc4ncc5cc(C(=O)N(C)C)n(C6CCCC6)c5n4)cc3o2)CC1 — IC50 (PIK3CA; enzyme activity, inhibitor, radiometric): > 10000 nM
C=CCN1C(=O)C(=Nc2cccc(C)c2)c2ccccc21 — IC50 (PIK3CA; enzyme activity, inhibitor, ADP detection): 205 nM
